# Results as given in ChEMBL document CHEMBL1124216, “A novel class of potential central nervous system agents. 3-Phenyl-2-(1-piperazinyl)-5H-1-benzazepines” (1988).
# Key:
# Type in all cases: functional
# Mus musculus [1] = assay: Antipentylene tetrazole activity was determined in mice when administered perorally; settings: po
# Method in brief: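 Groups of five male Std-ddY mice received compound orally in 0.5% tragacanth, then pentylenetetrazole 175 mg/kg ip. Blockade of the tonic extensor component scored as anticonvulsant. ED50 was the dose protecting 50% of animals (Litchfield-Wilcoxon).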
# Mus musculus [2] = assay: Antimaximal electroshock seizure (MES) activity in mice after peroral administration of 100 mg/kg of compound; 5/5; settings: route oral
# Mus musculus [3] = assay: Antimaximal electroshock seizure activity was determined in mice when administered perorally; settings: po
# Mus musculus [4] = assay: Antiexploratory activity (EXPL) of mice determined by an antimex activity meter, 100 mg/kg of dose was administered perorally; No inhibition; settings: route oral
# Mus musculus [5] = assay: Antitremorine activity(TRM) of mice after peroral administration of 100 mg/kg of compound; settings: route oral
# Mus musculus [6] = assay: Antireserpine activity (RES) of mice after peroral administration of 100 mg/kg of compound; No inhibition; settings: route oral
# Mus musculus [7] = assay: Antimaximal electroshock seizure (MES) activity in mice after peroral administration of 100 mg/kg of compound; 0/5; settings: route oral
# Mus musculus [8] = assay: Antitremorine activity(TRM) of mice after peroral administration of 100 mg/kg of compound; No inhibition; settings: route oral
# Mus musculus [9] = assay: Antiexploratory activity (EXPL) of mice determined by an antimex activity meter, 100 mg/kg of dose was administered perorally; Slight inhibition (31-50%); settings: route oral
# Mus musculus [10] = assay: Antireserpine activity (RES) of mice after peroral administration of 50 mg/kg of compound; No inhibition; settings: route oral
# Mus musculus [11] = assay: Antiexploratory activity (EXPL) of mice determined by an antimex activity meter, 50 mg/kg of dose was administered perorally; No inhibition; settings: route oral
# Mus musculus [12] = assay: Antiexploratory activity (EXPL) of mice determined by an antimex activity meter, 100 mg/kg of dose was administered perorally; Moderate inhibition (51-71%); settings: route oral
# Mus musculus [13] = assay: Antitremorine activity(TRM) of mice after peroral administration of 100 mg/kg of compound; Slight inhibition (31-50%); settings: route oral
# Mus musculus [14] = assay: Antimaximal electroshock seizure (MES) activity in mice after peroral administration of 10 mg/kg of compound; 0/5; settings: route oral
# Mus musculus [15] = assay: Antimaximal electroshock seizure (MES) activity in mice after peroral administration of 100 mg/kg of compound; 4/5; settings: route oral
# Mus musculus [16] = assay: Antitremorine activity(TRM) of mice after peroral administration of 100 mg/kg of compound; Moderate inhibition (51-71%); settings: route oral
# Mus musculus [17] = assay: Antiexploratory activity (EXPL) of mice determined by an antimex activity meter,100 mg/kg of dose was administered perorally; No inhibition
# Canis familiaris = assay: Inhibition of apomorphine induced emesis in dogs at 1 mg/kg of dose.; settings: Canis lupus familiaris
# Method in brief: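 Beagle dogs (10-15 kg), groups of three, given compound po in a gelatin capsule; 2 h later apomorphine hydrochloride 0.3 mg/kg sc. Vomiting counted for 1 h; mean inhibition as percent of control. ED50 is the dose giving 50% inhibition of emesis, by Litchfield-Wilcoxon.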
# Mus musculus [18] = assay: 3,4 -Dihydroxy phenylacetic acid (DOPAC) levels in mouse brain at 10 mg/kg dose.
# Method in brief: (§1)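 Male Std-ddY mice, 20-25 g, dosed orally with compound in 0.5% aqueous tragacanth. DOPAC was measured fluorometrically after purification by column chromatography on Sephadex G-10 and QAE-Sephadex. Brains from five mice per compound were pooled for each determination.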
# Mus musculus [19] = assay: 3,4 -Dihydroxy phenylacetic acid (DOPAC) levels in mouse brain at 50 mg/kg dose.; method in brief: as §1
# Mus musculus [20] = assay: The homovanillic acid (HVA) levels in mouse brain at 10 mg/kg of dose.
# Method in brief: (§2)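 Mice dosed orally in 0.5% aqueous tragacanth; brains of five mice per compound pooled. Homovanillic acid measured in brain extracts and reported as brain level.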
# Mus musculus [21] = assay: The homovanillic acid (HVA) levels in mouse brain at 50 mg/kg of dose.; method in brief: as §2
# Mus musculus [22] = assay: Exploratory activity of mice determined by an antimex activity meter, 10 mg/kg of dose was administered perorally; settings: route oral
# Mus musculus [23] = assay: Exploratory activity of mice determined by an antimex activity meter, 50 mg/kg of dose was administered perorally; settings: Mus musculus, po
# Method in brief: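 Male Std-ddY mice (20-25 g), five per dose; compound in 0.5% aqueous tragacanth given orally. Two hours later each mouse placed in an Animex activity meter cage and locomotor activity counted for 3 min. Mean suppression expressed as percent inhibition of control; ED50 by Litchfield-Wilcoxon.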
# Mus musculus [24] = assay: Antiexploratory activity (EXPL) of mice determined by an antimex activity meter, 50 mg/kg of dose was administered perorally; Moderate inhibition (51-71%); settings: route oral
# Mus musculus [25] = assay: Antiexploratory activity (EXPL) of mice determined by an antimex activity meter, 10 mg/kg of dose was administered perorally; No inhibition; settings: route oral
# Mus musculus [26] = assay: Antireserpine activity (RES) of mice after peroral administration of 100 mg/kg of compound; Slight inhibition (31-50%); settings: route oral
# Mus musculus [27] = assay: Antimaximal electroshock seizure (MES) activity in mice after peroral administration of 100 mg/kg of compound; 3/5; settings: route oral
# Mus musculus [28] = assay: Antitremorine activity(TRM) of mice after peroral administration of 50 mg/kg of compound; No inhibition; settings: route oral
structure (smiles),measurement,setting,value
CN1CCN(C2=Nc3ccc(Br)cc3CC=C2c2ccccc2)CC1.Cl.Cl,ED50,Mus musculus [1],8.3 mg/kg
same,Activity,Mus musculus [2],5
same,ED50,Mus musculus [3],31.2 mg/kg
same,inhibition in vivo at 100 mg/kg,Mus musculus [4],< 30%
same,inhibition in vivo at 100 mg/kg,Mus musculus [5],> 71%
same,inhibition in vivo at 100 mg/kg,Mus musculus [6],< 30%
CN1CCN(C2=Nc3ccc(F)cc3CC=C2c2ccccc2)CC1.Cl.Cl,Activity,Mus musculus [7],0
same,ED50,Mus musculus [1],> 200 mg/kg
same,ED50,Mus musculus [3],> 500 mg/kg
same,inhibition in vivo at 100 mg/kg,Mus musculus [8],< 30%
same,inhibition in vivo at 100 mg/kg,Mus musculus [9],31%
same,inhibition in vivo at 100 mg/kg,Mus musculus [6],< 30%
OCCN1CCN(C2=Nc3ccccc3CC=C2c2ccc(O)cc2)CC1,inhibition in vivo at 50 mg/kg,Mus musculus [10],< 30%
same,inhibition in vivo at 50 mg/kg,Mus musculus [11],< 30%
Cl.Cl.OCCN1CCN(C2=Nc3ccccc3CC=C2c2ccccc2Cl)CC1,Activity,Mus musculus [7],0
same,inhibition in vivo at 100 mg/kg,Mus musculus [12],51%
same,inhibition in vivo at 100 mg/kg,Mus musculus [13],31%
same,inhibition in vivo at 100 mg/kg,Mus musculus [6],< 30%
CN1CCN(C2=Nc3ccccc3CC=C2c2ccc(C(F)(F)F)cc2)CC1,inhibition in vivo at 50 mg/kg,Mus musculus [10],< 30%
same,inhibition in vivo at 50 mg/kg,Mus musculus [11],< 30%
Cl.Cl.OCCN1CCN(C2=Nc3ccc(Cl)cc3CC=C2c2ccccc2)CC1,Activity,Mus musculus [14],0
same,ED50,Mus musculus [1],26.5 mg/kg
same,Activity,Mus musculus [15],4
same,ED50,Mus musculus [3],49.5 mg/kg
same,inhibition in vivo at 100 mg/kg,Mus musculus [4],< 30%
same,inhibition in vivo at 100 mg/kg,Mus musculus [16],51%
same,inhibition in vivo at 100 mg/kg,Mus musculus [6],< 30%
CCN1CCN(C2=Nc3ccccc3CC=C2c2ccc(Cl)cc2)CC1.Cl.Cl,Activity,Mus musculus [7],0
same,inhibition in vivo at 100 mg/kg,Mus musculus [12],51%
same,inhibition in vivo at 100 mg/kg,Mus musculus [8],< 30%
same,inhibition in vivo at 100 mg/kg,Mus musculus [6],< 30%
OCCN1CCN(C2=Nc3ccccc3CC=C2c2ccc(C(F)(F)F)cc2)CC1,inhibition in vivo at 50 mg/kg,Mus musculus [10],< 30%
same,inhibition in vivo at 50 mg/kg,Mus musculus [11],< 30%
OC1(c2ccc(Cl)cc2)CCN(C2=Nc3ccccc3CC=C2c2ccccc2)CC1,Activity,Mus musculus [7],0
same,inhibition in vivo at 100 mg/kg,Mus musculus [8],< 30%
same,inhibition in vivo at 100 mg/kg,Mus musculus [9],31%
same,inhibition in vivo at 100 mg/kg,Mus musculus [6],< 30%
CCc1ccc2c(c1)CC=C(c1ccccc1)C(N1CCN(C)CC1)=N2.Cl.Cl,Activity,Mus musculus [14],0
same,Activity,Mus musculus [2],5
same,inhibition in vivo at 100 mg/kg,Mus musculus [16],51%
same,inhibition in vivo at 100 mg/kg,Mus musculus [6],< 30%
CCc1ccc2c(c1)CC=C(c1ccccc1)C(N1CCN(C(C)C)CC1)=N2.O=C(O)/C=C/C(=O)O,Activity,Mus musculus [14],0
same,Activity,Mus musculus [2],5
same,Inhibition,Mus musculus [17],<30%
same,inhibition in vivo at 100 mg/kg,Mus musculus [16],51%
same,inhibition in vivo at 100 mg/kg,Mus musculus [6],< 30%
Cl.Cl.OCCN1CCN(C2=Nc3ccccc3CC=C2c2ccc(F)cc2)CC1,inhibition in vivo at 1 mg/kg,Canis familiaris,100%
same,Control,Mus musculus [18],262%
same,Control,Mus musculus [19],369%
same,Control,Mus musculus [20],243%
same,Control,Mus musculus [21],349%
same,inhibition in vivo at 10 mg/kg,Mus musculus [22],19.6%
same,inhibition in vivo at 50 mg/kg,Mus musculus [23],68.4%
same,inhibition in vivo at 50 mg/kg,Mus musculus [24],51%
same,inhibition in vivo at 10 mg/kg,Mus musculus [25],< 30%
CN1CCN(C2=Nc3ccccc3CC=C2c2ccccc2)CC1.Cl.Cl,Activity,Mus musculus [7],0
same,ED50,Mus musculus [3],> 100 mg/kg
same,inhibition in vivo at 100 mg/kg,Mus musculus [12],51%
same,inhibition in vivo at 100 mg/kg,Mus musculus [26],31%
same,inhibition in vivo at 100 mg/kg,Mus musculus [8],< 30%
CCN1CCN(C2=Nc3ccc(Br)cc3CC=C2c2ccccc2)CC1.Cl.Cl,Activity,Mus musculus [27],3
same,ED50,Mus musculus [1],17.2 mg/kg
same,ED50,Mus musculus [3],30.7 mg/kg
same,inhibition in vivo at 100 mg/kg,Mus musculus [4],< 30%
same,inhibition in vivo at 100 mg/kg,Mus musculus [8],< 30%
same,inhibition in vivo at 100 mg/kg,Mus musculus [6],< 30%
Clc1ccc(C2=CCc3ccccc3N=C2N2CCCCC2)cc1,Activity,Mus musculus [7],0
same,inhibition in vivo at 50 mg/kg,Mus musculus [11],< 30%
same,inhibition in vivo at 50 mg/kg,Mus musculus [28],< 30%
same,inhibition in vivo at 100 mg/kg,Mus musculus [6],< 30%
CCCCN1CCN(C2=Nc3ccc(CC)cc3CC=C2c2ccccc2)CC1.O=C(O)/C=C/C(=O)O,Activity,Mus musculus [7],0
same,Inhibition,Mus musculus [17],<30%
same,inhibition in vivo at 100 mg/kg,Mus musculus [13],31%
same,inhibition in vivo at 100 mg/kg,Mus musculus [6],< 30%
